From ChEMBL document CHEMBL5696442, “Discovery of type II inhibitors of TGFβ-activated kinase 1 (TAK1) and mitogen-activated protein kinase kinase kinase kinase 2 (MAP4K2)” (J Med Chem, 2015)
Activity calls are given as the source filed them. The calls are words filed in the database; no cut-off is given here.

Columns and labels:
[1] = target: Myosin-IIIb (Homo sapiens) (UniProt Q8WXR4); assay: Inhibition of MYO3B (unknown origin) at 1 uM by Ambit Kinomescan binding assay relative to control
Outline: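 In vitro ATP-site competition binding assay against a panel of over 420 kinases (KinomeScan), with compound tested at 10 or 1 μM.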

[2] = target: Fibroblast growth factor receptor 2 (Homo sapiens) (UniProt P21802); assay: Inhibition of FGFR2 (unknown origin) at 1 uM by Ambit Kinomescan binding assay relative to control; values are per cent of control
Fibroblast growth factor receptor 2 (Homo sapiens), sequence (P21802 22-821 limits assumed): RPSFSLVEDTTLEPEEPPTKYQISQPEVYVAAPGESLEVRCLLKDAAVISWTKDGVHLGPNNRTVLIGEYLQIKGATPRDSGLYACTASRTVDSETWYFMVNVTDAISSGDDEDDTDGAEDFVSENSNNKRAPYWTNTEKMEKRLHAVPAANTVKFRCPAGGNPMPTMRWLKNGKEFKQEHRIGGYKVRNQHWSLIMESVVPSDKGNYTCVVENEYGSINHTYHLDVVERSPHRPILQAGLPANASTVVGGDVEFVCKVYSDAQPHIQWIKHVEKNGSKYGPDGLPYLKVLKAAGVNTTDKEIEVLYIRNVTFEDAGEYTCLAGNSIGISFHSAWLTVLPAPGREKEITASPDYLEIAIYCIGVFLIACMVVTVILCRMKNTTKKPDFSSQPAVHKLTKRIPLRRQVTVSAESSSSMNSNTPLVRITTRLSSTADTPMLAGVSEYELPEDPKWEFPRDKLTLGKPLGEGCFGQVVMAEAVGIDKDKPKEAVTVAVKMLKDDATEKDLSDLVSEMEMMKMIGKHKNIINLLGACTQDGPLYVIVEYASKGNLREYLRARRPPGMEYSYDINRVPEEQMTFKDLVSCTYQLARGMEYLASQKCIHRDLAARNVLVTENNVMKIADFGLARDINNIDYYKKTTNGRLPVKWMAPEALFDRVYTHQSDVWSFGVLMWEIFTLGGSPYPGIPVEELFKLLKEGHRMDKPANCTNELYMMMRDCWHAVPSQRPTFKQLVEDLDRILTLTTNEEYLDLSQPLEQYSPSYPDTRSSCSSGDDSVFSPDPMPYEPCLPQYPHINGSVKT

[3] = target: Dual specificity protein kinase TTK (Homo sapiens) (UniProt P33981); assay: Inhibition of TTK (unknown origin) at 1 uM by Ambit Kinomescan binding assay relative to control
Dual specificity protein kinase TTK (Homo sapiens), sequence (P33981 whole entry): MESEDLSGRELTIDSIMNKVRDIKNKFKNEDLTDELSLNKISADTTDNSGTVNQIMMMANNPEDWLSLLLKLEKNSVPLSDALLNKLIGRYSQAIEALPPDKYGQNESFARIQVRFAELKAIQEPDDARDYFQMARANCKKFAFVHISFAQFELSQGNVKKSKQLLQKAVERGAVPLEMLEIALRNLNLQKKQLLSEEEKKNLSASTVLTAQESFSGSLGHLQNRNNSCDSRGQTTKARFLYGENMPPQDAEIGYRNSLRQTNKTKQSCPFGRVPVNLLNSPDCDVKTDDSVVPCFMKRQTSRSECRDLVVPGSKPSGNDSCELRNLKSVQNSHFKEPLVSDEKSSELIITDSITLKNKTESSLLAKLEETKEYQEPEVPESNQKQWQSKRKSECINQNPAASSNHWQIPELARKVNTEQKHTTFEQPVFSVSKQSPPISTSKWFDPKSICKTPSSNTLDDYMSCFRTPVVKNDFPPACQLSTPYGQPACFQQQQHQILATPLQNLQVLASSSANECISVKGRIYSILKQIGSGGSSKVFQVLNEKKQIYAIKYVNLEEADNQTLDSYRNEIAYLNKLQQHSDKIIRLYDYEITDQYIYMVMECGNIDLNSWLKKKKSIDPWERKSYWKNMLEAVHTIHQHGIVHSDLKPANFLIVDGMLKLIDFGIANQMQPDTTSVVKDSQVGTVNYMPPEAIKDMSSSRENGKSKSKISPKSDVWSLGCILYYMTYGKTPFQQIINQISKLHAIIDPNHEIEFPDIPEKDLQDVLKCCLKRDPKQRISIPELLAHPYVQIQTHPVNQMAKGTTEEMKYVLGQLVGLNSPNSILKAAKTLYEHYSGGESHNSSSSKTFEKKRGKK

[4] = target: Serine/threonine-protein kinase SIK3 (Homo sapiens) (UniProt Q9Y2K2); assay: Inhibition of QSK Lys2 labeling site in human A-375 cells at 0.05 uM by KiNativ Profiling analysis relative to control; assay type: cell-based
[5] = target: Focal adhesion kinase 1 (Homo sapiens) (UniProt Q05397); assay: Inhibition of FAK (unknown origin) at 10 uM by Ambit Kinomescan binding assay relative to control
Focal adhesion kinase 1 (Homo sapiens), sequence (Q05397 2-1052 limits assumed): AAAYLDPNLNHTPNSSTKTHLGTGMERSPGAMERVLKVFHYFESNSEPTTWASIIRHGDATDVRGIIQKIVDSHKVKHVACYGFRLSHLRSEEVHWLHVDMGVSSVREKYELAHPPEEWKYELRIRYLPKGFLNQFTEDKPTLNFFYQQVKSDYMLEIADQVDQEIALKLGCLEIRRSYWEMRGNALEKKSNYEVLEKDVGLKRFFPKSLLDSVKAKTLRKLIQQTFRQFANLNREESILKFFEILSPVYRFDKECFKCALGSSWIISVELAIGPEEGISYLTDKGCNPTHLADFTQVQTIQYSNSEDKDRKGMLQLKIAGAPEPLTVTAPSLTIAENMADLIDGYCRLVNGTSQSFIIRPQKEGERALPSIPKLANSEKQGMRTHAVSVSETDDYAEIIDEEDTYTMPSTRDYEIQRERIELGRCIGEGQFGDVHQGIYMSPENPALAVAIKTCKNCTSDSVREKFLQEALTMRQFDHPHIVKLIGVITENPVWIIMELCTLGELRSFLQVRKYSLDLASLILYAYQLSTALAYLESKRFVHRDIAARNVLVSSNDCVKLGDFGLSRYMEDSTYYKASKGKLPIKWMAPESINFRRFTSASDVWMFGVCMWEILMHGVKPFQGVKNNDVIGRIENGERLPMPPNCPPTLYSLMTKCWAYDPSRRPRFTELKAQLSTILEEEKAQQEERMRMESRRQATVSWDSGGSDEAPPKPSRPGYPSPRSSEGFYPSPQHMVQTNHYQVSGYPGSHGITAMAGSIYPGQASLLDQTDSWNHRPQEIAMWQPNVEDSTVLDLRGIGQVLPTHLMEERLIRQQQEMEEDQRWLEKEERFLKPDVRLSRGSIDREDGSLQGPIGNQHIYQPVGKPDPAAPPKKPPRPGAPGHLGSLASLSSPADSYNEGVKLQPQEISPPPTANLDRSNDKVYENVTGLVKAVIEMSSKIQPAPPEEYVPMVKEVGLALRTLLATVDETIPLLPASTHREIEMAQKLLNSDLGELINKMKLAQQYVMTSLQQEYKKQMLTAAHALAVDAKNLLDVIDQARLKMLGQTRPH

[6] = target: Proto-oncogene tyrosine-protein kinase receptor Ret (Homo sapiens) (UniProt P07949); assay: Inhibition of RET (unknown origin) at 10 uM by Ambit Kinomescan binding assay relative to control; values are per cent of control
[7] = target: Cyclin-dependent kinase 17 (Homo sapiens) (UniProt Q00537); assay: Inhibition of PCTK2 (unknown origin) at 10 uM by Ambit Kinomescan binding assay relative to control
Cyclin-dependent kinase 17 (Homo sapiens), sequence (Q00537 whole entry, looked up): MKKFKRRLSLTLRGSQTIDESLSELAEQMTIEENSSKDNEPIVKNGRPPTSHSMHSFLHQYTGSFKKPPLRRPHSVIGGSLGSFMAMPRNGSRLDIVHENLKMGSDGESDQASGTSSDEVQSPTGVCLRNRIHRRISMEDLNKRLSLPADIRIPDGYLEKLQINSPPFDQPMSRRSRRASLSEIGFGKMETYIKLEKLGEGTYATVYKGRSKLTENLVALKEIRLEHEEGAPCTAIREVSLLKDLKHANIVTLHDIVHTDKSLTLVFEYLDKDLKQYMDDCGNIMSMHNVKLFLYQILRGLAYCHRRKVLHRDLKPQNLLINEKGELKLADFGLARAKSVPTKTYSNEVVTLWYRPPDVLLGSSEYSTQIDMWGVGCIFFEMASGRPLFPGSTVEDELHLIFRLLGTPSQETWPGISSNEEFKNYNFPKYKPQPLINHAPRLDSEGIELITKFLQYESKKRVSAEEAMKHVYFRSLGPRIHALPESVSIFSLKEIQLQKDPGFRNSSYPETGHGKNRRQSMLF

[8] = test system: Mast/stem cell growth factor receptor Kit (Homo sapiens), P10721 [V559D,T670I]; assay: Inhibition of KIT V559D/T670I double mutant (unknown origin) at 10 uM by Ambit Kinomescan binding assay relative to control
[9] = target: Cyclin-dependent kinase 14 (Homo sapiens) (UniProt O94921); assay: Inhibition of PFTK1 (unknown origin) at 10 uM by Ambit Kinomescan binding assay relative to control
Cyclin-dependent kinase 14 (Homo sapiens), sequence (O94921 whole entry): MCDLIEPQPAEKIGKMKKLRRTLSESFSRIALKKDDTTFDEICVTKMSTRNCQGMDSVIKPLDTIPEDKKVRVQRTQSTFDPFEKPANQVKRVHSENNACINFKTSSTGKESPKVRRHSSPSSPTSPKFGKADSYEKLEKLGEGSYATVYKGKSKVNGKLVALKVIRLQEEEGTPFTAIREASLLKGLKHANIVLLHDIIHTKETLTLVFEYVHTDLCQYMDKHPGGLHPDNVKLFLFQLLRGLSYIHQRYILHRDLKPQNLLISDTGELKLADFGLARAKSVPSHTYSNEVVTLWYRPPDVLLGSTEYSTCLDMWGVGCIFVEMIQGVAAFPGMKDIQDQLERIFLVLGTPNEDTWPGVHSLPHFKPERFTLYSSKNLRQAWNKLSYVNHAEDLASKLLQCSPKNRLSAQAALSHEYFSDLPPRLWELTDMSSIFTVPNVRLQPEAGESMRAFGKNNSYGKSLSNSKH

[10] = target: Cyclin-dependent kinase 11B (Homo sapiens) (UniProt P21127); assay: Inhibition of CDK11 (unknown origin) at 10 uM by Ambit Kinomescan binding assay relative to control; values are per cent of control
[11] = target: Phosphorylase b kinase gamma catalytic chain, skeletal muscle/heart isoform (Homo sapiens) (UniProt Q16816); assay: Inhibition of PHKG1 (unknown origin) at 10 uM by Ambit Kinomescan binding assay
Phosphorylase b kinase gamma catalytic chain, skeletal muscle/heart isoform (Homo sapiens), sequence (Q16816 whole entry, looked up, canonical isoform): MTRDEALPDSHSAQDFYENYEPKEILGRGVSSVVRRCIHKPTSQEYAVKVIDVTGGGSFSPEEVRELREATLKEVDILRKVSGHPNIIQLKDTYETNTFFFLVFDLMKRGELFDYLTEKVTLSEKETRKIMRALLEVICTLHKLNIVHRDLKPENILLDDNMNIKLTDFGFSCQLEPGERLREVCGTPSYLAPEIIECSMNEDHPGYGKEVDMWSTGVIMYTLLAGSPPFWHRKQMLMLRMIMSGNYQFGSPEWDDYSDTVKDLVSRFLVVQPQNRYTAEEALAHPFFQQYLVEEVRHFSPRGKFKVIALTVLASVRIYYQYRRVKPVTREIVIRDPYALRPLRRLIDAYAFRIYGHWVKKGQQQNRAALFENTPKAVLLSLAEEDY

[12] = target: T1, Serine/threonine-protein kinase ULK3 (Homo sapiens) (UniProt Q6PHR2); assay: Inhibition of ULK3 K1 labeling site in human Huh-7 cells at 10 uM by KiNativ Profiling analysis relative to control; assay type: cell-based
T1 sequence (whole entry): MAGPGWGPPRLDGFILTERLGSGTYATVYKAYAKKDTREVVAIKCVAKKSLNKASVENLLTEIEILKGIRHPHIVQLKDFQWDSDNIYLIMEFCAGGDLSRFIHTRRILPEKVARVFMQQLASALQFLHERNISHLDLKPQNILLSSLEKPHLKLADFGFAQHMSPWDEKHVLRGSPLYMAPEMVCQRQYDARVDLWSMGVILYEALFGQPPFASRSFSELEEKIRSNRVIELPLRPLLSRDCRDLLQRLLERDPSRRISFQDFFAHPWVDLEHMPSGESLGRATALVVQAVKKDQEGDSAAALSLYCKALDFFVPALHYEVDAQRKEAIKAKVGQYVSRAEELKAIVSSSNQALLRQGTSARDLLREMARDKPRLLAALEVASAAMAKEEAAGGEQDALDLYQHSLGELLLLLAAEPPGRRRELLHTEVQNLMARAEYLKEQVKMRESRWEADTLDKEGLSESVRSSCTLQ

[13] = target: Fibroblast growth factor receptor 2 (Homo sapiens) (UniProt P21802); assay: Inhibition of FGFR2 (unknown origin) at 10 uM by Ambit Kinomescan binding assay relative to control; values are per cent of control
[14] = test system: eIF-2-alpha kinase GCN2 (Homo sapiens), Q9P2K8 [S808G]; assay: Inhibition of GCN2 kinase domain S808G mutant (unknown origin) at 10 uM by Ambit Kinomescan binding assay
[15] = target: Tyrosine-protein kinase Fyn (Homo sapiens) (UniProt P06241); assay: Inhibition of FYN (unknown origin) at 10 uM by Ambit Kinomescan binding assay relative to control; values are per cent of control
Tyrosine-protein kinase Fyn (Homo sapiens), sequence (P06241 2-537 limits assumed): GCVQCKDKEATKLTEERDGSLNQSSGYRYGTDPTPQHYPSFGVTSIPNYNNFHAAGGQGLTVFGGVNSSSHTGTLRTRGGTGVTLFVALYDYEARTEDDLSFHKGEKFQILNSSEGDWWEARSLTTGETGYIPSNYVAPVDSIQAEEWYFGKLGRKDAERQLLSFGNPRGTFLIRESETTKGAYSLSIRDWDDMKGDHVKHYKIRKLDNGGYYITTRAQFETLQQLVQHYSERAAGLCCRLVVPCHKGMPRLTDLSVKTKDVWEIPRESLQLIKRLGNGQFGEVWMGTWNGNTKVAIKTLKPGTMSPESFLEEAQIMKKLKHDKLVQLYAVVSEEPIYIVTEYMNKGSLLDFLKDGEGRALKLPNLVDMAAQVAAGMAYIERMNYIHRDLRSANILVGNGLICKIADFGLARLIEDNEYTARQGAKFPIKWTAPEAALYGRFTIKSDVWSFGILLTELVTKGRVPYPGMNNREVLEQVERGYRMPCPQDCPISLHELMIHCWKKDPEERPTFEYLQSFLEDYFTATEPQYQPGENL

[16] = target: 5'-AMP-activated protein kinase catalytic subunit alpha-1 (Homo sapiens) (UniProt Q13131); assay: Inhibition of AMPKa1 Lys1 labeling site in human Huh-7 cells at 1 uM by KiNativ Profiling analysis relative to control; assay type: cell-based
[17] = target: Serine/threonine-protein kinase Nek7 (Homo sapiens) (UniProt Q8TDX7); assay: Inhibition of NEK7 Lys2 labeling site harbouring DIKPANVFITATGVVK in human Huh-7 cell lysate at 1 uM by KiNativ Profiling analysis relative to control; assay type: subcellular
Serine/threonine-protein kinase Nek7 (Homo sapiens), sequence (Q8TDX7 whole entry, looked up): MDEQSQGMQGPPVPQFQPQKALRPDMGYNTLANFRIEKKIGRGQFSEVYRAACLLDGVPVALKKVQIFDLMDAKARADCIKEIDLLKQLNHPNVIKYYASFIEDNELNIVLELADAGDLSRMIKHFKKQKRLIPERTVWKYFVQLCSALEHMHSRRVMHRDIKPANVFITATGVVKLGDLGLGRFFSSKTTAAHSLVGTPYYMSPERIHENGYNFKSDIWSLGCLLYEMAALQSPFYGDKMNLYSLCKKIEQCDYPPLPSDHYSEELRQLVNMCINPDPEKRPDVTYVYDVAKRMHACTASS

[18] = target: T2, Inhibitor of nuclear factor kappa-B kinase subunit epsilon (Homo sapiens) (UniProt Q14164); assay: Inhibition of IKKe Lys2 labeling site in human Huh-7 cells at 1 uM by KiNativ Profiling analysis relative to control; assay type: cell-based
T2 sequence (whole entry): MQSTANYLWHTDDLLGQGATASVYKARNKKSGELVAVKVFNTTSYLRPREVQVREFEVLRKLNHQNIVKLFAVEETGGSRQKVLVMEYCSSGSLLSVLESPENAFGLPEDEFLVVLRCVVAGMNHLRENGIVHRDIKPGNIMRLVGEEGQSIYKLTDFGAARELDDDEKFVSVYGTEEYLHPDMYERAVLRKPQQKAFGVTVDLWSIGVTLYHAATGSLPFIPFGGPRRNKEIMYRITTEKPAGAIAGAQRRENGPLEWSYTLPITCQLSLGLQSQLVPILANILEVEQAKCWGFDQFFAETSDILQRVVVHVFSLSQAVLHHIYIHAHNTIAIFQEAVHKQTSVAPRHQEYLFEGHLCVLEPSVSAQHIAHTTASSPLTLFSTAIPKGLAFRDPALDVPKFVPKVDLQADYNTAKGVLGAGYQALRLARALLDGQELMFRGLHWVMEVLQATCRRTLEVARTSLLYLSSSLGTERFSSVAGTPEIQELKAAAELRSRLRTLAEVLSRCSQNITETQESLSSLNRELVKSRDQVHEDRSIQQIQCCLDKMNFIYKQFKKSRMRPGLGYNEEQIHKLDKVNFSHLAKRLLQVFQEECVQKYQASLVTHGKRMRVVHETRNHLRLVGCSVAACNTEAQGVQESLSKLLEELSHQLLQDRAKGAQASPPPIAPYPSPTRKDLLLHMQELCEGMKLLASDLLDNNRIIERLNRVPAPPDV

[19] = target: Serine/threonine-protein kinase WNK2 (Homo sapiens) (UniProt Q9Y3S1); assay: Inhibition of Wnk2 Lys2 labeling site in human Huh-7 cells at 1 uM by KiNativ Profiling analysis relative to control; assay type: cell-based

## CCN1CCN(Cc2ccc(NC(=O)c3ccc(C)c(/C=C/c4cnc5[nH]ccc5c4OC)c3)cc2C(F)(F)F)CC1
[1]
  inhibition: 84%
[2]
  percent of control: 5.4%
[3]
  inhibition: 56%
[4]
  inhibition: 29.6%

## CCN1CCN(Cc2ccc(NC(=O)c3ccc(C)c(Oc4ccnc5[nH]ccc45)c3)cc2C(F)(F)F)CC1
[5]
  inhibition: 23%
[6]
  residual activity: 0%
[7]
  inhibition: 0.1%
[8]
  inhibition: 0.05%
[9]
  inhibition: 0.4%
[10]
  % of control: 0.1%
[11]
  inhibition: inactive
[12]
  inhibition: 48%
[13]
  percent of control: 1.4%
[14]
  inhibition: inactive
[15]
  percent of control: 1.6%

## CNc1cc(Oc2cc(C(=O)Nc3cc(N4CCN(C)CC4)cc(C(F)(F)F)c3)ccc2C)ncn1
[16]
  inhibition: -7.5%
[17]
  inhibition: -5%
[18]
  inhibition: 17.7%
[19]
  inhibition: 15.3%
